Laboratory results: ChEMBL document CHEMBL3745707 (Bioorg Med Chem, 2016)
Active and inactive are the calls of the source. The rule behind the calls is not given here.

What was measured:
[1] = biological target: Serine/threonine-protein kinase Nek2 (Homo sapiens, UniProt P51955); test: Inhibition of human NEK2 using MBP as substrate
[2] = biological target: Serine/threonine-protein kinase PLK1 (Homo sapiens) (UniProt P53350)
[3] = biological target: T1, Serine/threonine-protein kinase PLK2 (Homo sapiens, UniProt Q9NYY3); test: Inhibition of human recombinant PLK2 using recombinant dephosphorylated bovine alpha- casein as substrate after 30 mins by scintillation counting analysis in presence of gamma-32P-ATP
Target sequence in this assay (Q9NYY3 whole entry): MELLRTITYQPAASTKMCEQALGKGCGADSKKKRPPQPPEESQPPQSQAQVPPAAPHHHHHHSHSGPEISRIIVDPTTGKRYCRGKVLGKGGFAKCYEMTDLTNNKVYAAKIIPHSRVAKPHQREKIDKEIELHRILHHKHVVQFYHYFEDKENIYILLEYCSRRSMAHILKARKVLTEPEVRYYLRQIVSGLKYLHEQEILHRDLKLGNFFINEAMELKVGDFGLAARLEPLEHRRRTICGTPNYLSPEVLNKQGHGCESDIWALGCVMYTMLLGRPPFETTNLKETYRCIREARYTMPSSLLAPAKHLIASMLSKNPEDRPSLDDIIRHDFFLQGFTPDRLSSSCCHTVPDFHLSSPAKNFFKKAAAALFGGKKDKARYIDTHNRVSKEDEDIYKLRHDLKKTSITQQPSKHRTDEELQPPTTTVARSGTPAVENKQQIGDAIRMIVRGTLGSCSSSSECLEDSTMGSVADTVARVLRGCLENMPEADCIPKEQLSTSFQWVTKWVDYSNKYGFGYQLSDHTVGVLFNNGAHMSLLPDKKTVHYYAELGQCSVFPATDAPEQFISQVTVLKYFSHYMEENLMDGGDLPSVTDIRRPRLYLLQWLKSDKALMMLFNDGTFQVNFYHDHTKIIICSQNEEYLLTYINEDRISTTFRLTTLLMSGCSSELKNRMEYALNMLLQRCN

[4] = biological target: TRAF2 and NCK-interacting protein kinase (Homo sapiens, UniProt Q9UKE5); test: Inhibition of human TNIK using [RLGRDKYKTLRQIRQ] as substrate
[5] = biological target: Mitogen-activated protein kinase 14 (Homo sapiens, UniProt Q16539); test: Inhibition of human P38alpha using MBP as substrate
[6] = biological target: Serine/threonine-protein kinase Nek1 (Homo sapiens, UniProt Q96PY6); test: Inhibition of human NEK1 using MBP as substrate
[7] = biological target: Glycogen synthase kinase-3 alpha (Homo sapiens, UniProt P49840); test: Inhibition of human GSK3alpha using [YRRAAVPPSPSLSRHSSPHQ(pS)EDEEE] as substrate
[8] = biological target: Serine/threonine-protein kinase Nek5 (Homo sapiens, UniProt Q6P3R8); test: Inhibition of human NEK5 using MBP as substrate
Tubulin (Bos taurus) = Tubulin (Bos taurus) (UniProt Q6B856+Q862L2+Q862F3); test: Inhibition of bovine MAP rich tubulin polymerization at 10 uM measured every 2 mins for 30 mins by UV-visible spectrophotometric analysis; type: protein assay
How it was run: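 MAP-rich bovine tubulin at 1.5 mg/mL in 80 mM PIPES pH 6.9, 1 mM GTP, 0.5 mM EGTA, 2 mM MgCl₂. Briefly preincubated with agent or DMSO, then polymerized at 37 °C in a spectrophotometer. Absorbance recorded every 2 min for 30 min; n = 3.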

[9] = biological target: Fibroblast growth factor receptor 3 (Homo sapiens, UniProt P22607); test: Inhibition of human FGFR3 using poly[Glu:Tyr] (4:1) as substrate
U2OS = test: Induction of apoptosis in human U2OS cells assessed as increase in caspase 3/7 activity after 24 hrs by caspase Glo assay; type: functional, cell-based
How it was run: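 U2OS cells (DMEM, 10% FBS, 37 °C, 5% CO₂) plated at 1–3 × 10⁴ cells/well, left overnight, then exposed 24 h to increasing concentrations, with DMSO control. Caspase 3/7 activity read by Caspase-Glo luminescence; viability measured in parallel with Cell Titer Blue fluorescence.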

[10] = biological target: Testis-specific serine/threonine-protein kinase 3 (Homo sapiens, UniProt Q96PN8); test: Inhibition of human TSSK3 using [KKKVSRSGLYRSPSMPENLNRPR] as substrate
[11] = biological target: Serine/threonine-protein kinase Nek9 (Homo sapiens, UniProt Q8TD19); test: Inhibition of human NEK9 using MBP as substrate
[12] = biological target: Ribosomal protein S6 kinase alpha-1 (Homo sapiens, UniProt Q15418); test: Inhibition of human RSK1 using [KKLNRTLSVA] as substrate
[13] = biological target: T1, Serine/threonine-protein kinase PLK2; test: Inhibition of human PLK2 using casein as substrate
Target sequence in this assay (Q9NYY3 whole entry): as the sequence (Q9NYY3 whole entry) above

Ephrin type-A receptor 6 = Ephrin type-A receptor 6 (Homo sapiens, UniProt Q9UF33); test: Inhibition of human EPHA6 using poly[Glu:Tyr] (4:1) as substrate
[14] = biological target: Cyclin-Y/Cyclin-dependent kinase 16 (Homo sapiens, UniProt Q00536); test: Inhibition of human CDK16/cyclin Y using RP protein as substrate; type: protein-complex assay
[15] = biological target: High affinity nerve growth factor receptor (Homo sapiens, UniProt P04629); test: Inhibition of human TRKA using poly[Glu:Tyr] (4:1) as substrate
[16] = biological target: T1, Serine/threonine-protein kinase PLK2
Target sequence in this assay (Q9NYY3 whole entry, looked up): as the sequence (Q9NYY3 whole entry) above

[17] = biological target: Receptor-type tyrosine-protein kinase FLT3 (Homo sapiens, UniProt P36888); test: Inhibition of human FLT3 using [EAIYAAPFAKKK] as substrate
Mus musculus = test: Toxicity in NCR nu/nu mouse xenografted with human MDA-MB-231 cells assessed as change in body weight at 75 mg/kg, ip administered alternative day; type: organism-based; conditions: in vivo
[18] = biological target: Fibroblast growth factor receptor 1 (Homo sapiens, UniProt P11362); test: Inhibition of human FGFR1 using [KKKSPGEYVNIEFG] as substrate

Sequence of Ephrin type-A receptor 6 (Q9UF33 whole entry): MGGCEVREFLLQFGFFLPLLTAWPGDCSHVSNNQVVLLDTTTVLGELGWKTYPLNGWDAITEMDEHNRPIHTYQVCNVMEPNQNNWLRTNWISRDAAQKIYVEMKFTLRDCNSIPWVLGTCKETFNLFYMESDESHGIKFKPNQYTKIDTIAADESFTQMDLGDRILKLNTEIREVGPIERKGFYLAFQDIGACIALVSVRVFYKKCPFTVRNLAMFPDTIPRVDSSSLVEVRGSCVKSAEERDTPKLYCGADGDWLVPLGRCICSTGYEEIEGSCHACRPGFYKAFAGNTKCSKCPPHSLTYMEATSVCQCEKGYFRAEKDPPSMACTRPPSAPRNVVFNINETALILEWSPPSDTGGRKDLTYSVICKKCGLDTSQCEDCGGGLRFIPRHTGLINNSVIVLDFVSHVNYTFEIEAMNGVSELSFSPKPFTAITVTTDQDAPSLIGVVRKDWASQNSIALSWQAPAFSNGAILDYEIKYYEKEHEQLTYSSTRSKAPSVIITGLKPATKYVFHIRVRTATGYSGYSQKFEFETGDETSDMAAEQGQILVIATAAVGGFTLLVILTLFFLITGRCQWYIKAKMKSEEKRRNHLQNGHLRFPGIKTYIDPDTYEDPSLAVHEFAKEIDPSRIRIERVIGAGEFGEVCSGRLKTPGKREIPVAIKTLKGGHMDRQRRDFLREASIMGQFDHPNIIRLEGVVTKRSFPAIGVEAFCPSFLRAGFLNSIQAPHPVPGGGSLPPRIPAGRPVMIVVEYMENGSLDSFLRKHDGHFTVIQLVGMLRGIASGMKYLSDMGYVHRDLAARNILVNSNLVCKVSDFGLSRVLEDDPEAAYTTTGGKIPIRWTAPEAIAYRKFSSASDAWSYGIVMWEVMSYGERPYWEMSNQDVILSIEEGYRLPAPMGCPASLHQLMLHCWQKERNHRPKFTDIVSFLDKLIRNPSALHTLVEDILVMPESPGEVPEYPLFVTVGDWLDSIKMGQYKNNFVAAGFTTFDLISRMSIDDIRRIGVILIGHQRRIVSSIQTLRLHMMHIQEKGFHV
Sequence of Serine/threonine-protein kinase Nek5 (Q6P3R8 whole entry): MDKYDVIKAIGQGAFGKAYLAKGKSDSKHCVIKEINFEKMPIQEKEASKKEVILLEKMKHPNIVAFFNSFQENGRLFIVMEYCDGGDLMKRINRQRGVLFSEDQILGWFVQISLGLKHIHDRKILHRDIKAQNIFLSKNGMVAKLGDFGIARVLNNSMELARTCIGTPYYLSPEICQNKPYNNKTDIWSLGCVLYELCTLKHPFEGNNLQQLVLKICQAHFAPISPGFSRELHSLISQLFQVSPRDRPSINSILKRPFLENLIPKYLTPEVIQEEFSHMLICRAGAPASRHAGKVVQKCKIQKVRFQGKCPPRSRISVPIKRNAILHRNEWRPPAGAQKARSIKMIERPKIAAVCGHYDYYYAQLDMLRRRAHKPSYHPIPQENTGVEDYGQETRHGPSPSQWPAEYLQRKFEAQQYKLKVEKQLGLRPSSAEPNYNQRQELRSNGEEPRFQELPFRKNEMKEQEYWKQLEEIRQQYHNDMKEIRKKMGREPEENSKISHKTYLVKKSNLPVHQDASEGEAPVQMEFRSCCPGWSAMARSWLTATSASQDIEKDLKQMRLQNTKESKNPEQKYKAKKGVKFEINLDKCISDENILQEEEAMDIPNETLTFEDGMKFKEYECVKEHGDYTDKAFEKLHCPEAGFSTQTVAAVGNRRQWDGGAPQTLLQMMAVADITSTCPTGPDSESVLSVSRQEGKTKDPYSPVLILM
Sequence of Testis-specific serine/threonine-protein kinase 3 (Q96PN8 whole entry): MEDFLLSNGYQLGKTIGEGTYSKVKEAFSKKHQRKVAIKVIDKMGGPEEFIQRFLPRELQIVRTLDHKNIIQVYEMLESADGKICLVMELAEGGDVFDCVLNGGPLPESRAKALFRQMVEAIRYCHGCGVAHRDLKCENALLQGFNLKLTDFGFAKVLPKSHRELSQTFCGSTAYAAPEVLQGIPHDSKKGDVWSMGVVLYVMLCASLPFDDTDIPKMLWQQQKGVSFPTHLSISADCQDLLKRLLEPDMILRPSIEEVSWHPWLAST
Sequence of Mitogen-activated protein kinase 14 (Q16539 whole entry): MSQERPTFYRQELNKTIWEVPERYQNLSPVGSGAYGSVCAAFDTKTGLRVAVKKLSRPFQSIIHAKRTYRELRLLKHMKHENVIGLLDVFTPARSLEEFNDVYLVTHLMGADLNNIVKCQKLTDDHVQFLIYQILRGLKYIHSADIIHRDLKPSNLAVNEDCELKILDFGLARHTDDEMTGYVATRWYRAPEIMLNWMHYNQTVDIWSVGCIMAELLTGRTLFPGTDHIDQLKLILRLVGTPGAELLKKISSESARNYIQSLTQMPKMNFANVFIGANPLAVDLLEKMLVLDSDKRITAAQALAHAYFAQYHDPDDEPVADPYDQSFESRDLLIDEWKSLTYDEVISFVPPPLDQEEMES
Sequence of TRAF2 and NCK-interacting protein kinase (Q9UKE5 whole entry): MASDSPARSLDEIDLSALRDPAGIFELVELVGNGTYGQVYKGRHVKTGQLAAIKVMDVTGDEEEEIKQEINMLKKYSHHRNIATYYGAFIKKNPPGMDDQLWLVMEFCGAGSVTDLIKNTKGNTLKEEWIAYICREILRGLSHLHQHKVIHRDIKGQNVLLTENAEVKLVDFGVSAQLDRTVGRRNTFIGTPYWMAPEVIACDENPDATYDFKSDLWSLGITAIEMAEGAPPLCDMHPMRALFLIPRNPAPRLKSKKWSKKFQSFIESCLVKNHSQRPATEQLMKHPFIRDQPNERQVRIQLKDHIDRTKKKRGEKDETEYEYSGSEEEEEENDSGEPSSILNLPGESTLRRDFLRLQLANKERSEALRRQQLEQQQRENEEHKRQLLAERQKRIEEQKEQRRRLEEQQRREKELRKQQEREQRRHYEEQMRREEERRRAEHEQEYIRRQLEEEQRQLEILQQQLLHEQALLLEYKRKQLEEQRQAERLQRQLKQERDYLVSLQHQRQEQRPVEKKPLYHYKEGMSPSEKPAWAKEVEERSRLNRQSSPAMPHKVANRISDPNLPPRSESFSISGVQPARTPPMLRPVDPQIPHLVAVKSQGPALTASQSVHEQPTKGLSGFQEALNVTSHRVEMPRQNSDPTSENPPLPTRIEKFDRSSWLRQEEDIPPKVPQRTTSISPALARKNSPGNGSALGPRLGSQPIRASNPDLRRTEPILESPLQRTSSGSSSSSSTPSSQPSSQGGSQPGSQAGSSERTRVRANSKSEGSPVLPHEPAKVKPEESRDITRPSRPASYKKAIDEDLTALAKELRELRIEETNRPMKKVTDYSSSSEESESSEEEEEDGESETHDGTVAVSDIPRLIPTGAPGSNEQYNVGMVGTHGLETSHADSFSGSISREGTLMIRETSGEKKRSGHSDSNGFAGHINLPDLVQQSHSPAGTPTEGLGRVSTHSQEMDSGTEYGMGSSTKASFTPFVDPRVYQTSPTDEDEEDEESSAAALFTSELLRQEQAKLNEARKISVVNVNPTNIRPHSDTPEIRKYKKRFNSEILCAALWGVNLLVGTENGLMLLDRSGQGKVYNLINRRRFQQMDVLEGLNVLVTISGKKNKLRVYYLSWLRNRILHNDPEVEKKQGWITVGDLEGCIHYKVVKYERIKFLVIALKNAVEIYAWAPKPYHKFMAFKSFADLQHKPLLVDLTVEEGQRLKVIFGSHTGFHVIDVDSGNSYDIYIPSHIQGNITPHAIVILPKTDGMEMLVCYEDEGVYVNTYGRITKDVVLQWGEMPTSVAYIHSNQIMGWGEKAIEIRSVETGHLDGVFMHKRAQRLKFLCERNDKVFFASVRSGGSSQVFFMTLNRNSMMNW
Sequence of Serine/threonine-protein kinase Nek2 (P51955 whole entry): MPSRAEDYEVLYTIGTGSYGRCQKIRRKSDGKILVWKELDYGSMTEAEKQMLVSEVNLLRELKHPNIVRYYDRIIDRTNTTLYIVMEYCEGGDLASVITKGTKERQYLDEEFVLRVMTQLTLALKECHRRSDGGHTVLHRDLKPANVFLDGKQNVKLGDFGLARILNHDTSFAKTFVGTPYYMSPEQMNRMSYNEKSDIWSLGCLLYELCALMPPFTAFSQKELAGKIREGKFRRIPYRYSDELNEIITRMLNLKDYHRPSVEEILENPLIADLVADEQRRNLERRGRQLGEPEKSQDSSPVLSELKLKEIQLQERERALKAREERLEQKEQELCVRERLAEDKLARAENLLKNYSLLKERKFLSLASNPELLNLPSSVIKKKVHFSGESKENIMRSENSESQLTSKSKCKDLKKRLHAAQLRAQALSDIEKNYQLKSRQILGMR

## Cn1c(=O)c(S(=O)(=O)c2ccc(F)cc2F)cc2cnc(Nc3ccc4[nH]ccc4c3)nc21
[1]
  IC50: 1.83 µM
[2]
  ΔTm: 0.2 °C
[3]
  IC50: 0.31 µM
[4]
  IC50: > 5 µM
[5]
  IC50: > 10 µM
[6]
  IC50: 0.63 µM
[7]
  IC50: > 5 µM
[8]
  IC50: 4.42 µM
Tubulin (Bos taurus)
  inhibition: inactive
[9]
  IC50: > 5 µM
U2OS
  Activity: Dose-dependent effect
[10]
  IC50: > 5 µM
[11]
  IC50: > 5 µM
[12]
  IC50: > 5 µM
[13]
  IC50: 0.374 µM
Ephrin type-A receptor 6
  IC50: > 5 µM
[14]
  IC50: > 10 µM
[15]
  IC50: > 5 µM
[16]
  ΔTm: 4.1 °C
[17]
  IC50: > 5 µM
Mus musculus
  Activity: Non-toxic
[18]
  IC50: > 5 µM
